Assay results reported in ChEMBL document CHEMBL4689842, “EUbOPEN Chemogenomics Library wave 1” (2021).

System: Fibroblast
Experiment: Multiplex assay against human fibroblast
Format: toxicity, cell-based
Procedure, shortened: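 At seeding, live cells were stained with Hoechst33342, BioTracker Green Microtubule Cytoskeleton Dye, MitoTracker Red and Annexin V Alexa Fluor 680. After compound addition they were imaged on a CQ1 microscope at 37°C and 5% CO2, and CellPathfinder machine-learning gating sorted them into Hoechst high-intensity objects or normal cells, with normal cells further split into healthy, pyknosed or fragmented nuclei and pyknosed cells into mitotic or apoptotic. Tubulin, mitochondrial-mass and membrane-permeability phenotypes are given as per cents of cells with healthy nuclei.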

[1] = 12 h, 1 µM, compound concentration 1 uM, replicate 1
[2] = 12 h, 1 µM, compound concentration 1 uM, replicate 2
[3] = 12 h, 10 µM, compound concentration 10 uM, replicate 1
[4] = 12 h, 10 µM, compound concentration 10 uM, replicate 2
[5] = 24 h, 1 µM, compound concentration 1 uM, replicate 1
[6] = 24 h, 1 µM, compound concentration 1 uM, replicate 2
[7] = 24 h, 10 µM, compound concentration 10 uM, replicate 1
[8] = 24 h, 10 µM, compound concentration 10 uM, replicate 2
[9] = 48 h, 1 µM, compound concentration 1 uM, replicate 1
[10] = 48 h, 1 µM, compound concentration 1 uM, replicate 2
[11] = 48 h, 10 µM, compound concentration 10 uM, replicate 1
[12] = 48 h, 10 µM, compound concentration 10 uM, replicate 2

## Cc1c[nH]c2nccc(Oc3c(F)cc(Nc4cc(Cl)nc(N)n4)cc3F)c12 [BAY-549]
[1]
  Population Apoptotic (%): 54%
  Population Fragmented Nuclei (%): 25%
  Population Healthy Nuclei (%): 41%
  Population Hoechst High Intensity Objects (%): 12%
  Population Membrane Permeable-Phenotype (%): 32%
  Population Mitochondria Different-Phenotype (%): 3%
  Population Mitotic Cells (%): 46%
  Population Normal (%): 87%
  Population Pyknosed Nuclei (%): 33%
  Population Tubulin-Different-Phenotype (%): 38%
  Total Cell Count: 172
[2]
  Population Apoptotic (%): 44%
  Population Fragmented Nuclei (%): 12%
  Population Healthy Nuclei (%): 73%
  Population Hoechst High Intensity Objects (%): 5%
  Population Membrane Permeable-Phenotype (%): 4%
  Population Mitochondria Different-Phenotype (%): 6%
  Population Mitotic Cells (%): 55%
  Population Normal (%): 94%
  Population Pyknosed Nuclei (%): 14%
  Population Tubulin-Different-Phenotype (%): 12%
  Total Cell Count: 68
[3]
  Population Apoptotic (%): 66%
  Population Fragmented Nuclei (%): 23%
  Population Healthy Nuclei (%): 31%
  Population Hoechst High Intensity Objects (%): 10%
  Population Membrane Permeable-Phenotype (%): 21%
  Population Mitochondria Different-Phenotype (%): 0%
  Population Mitotic Cells (%): 33%
  Population Normal (%): 90%
  Population Pyknosed Nuclei (%): 45%
  Population Tubulin-Different-Phenotype (%): 21%
  Total Cell Count: 130
[4]
  Population Apoptotic (%): 40%
  Population Fragmented Nuclei (%): 17%
  Population Healthy Nuclei (%): 65%
  Population Hoechst High Intensity Objects (%): 6%
  Population Membrane Permeable-Phenotype (%): 7%
  Population Mitochondria Different-Phenotype (%): 10%
  Population Mitotic Cells (%): 60%
  Population Normal (%): 93%
  Population Pyknosed Nuclei (%): 17%
  Population Tubulin-Different-Phenotype (%): 10%
  Total Cell Count: 62
[5]
  Population Apoptotic (%): 50%
  Population Fragmented Nuclei (%): 32%
  Population Healthy Nuclei (%): 40%
  Population Hoechst High Intensity Objects (%): 10%
  Population Membrane Permeable-Phenotype (%): 26%
  Population Mitochondria Different-Phenotype (%): 9%
  Population Mitotic Cells (%): 50%
  Population Normal (%): 89%
  Population Pyknosed Nuclei (%): 27%
  Population Tubulin-Different-Phenotype (%): 34%
  Total Cell Count: 170
[6]
  Population Apoptotic (%): 46%
  Population Fragmented Nuclei (%): 8%
  Population Healthy Nuclei (%): 71%
  Population Hoechst High Intensity Objects (%): 3%
  Population Membrane Permeable-Phenotype (%): 5%
  Population Mitochondria Different-Phenotype (%): 7%
  Population Mitotic Cells (%): 53%
  Population Normal (%): 96%
  Population Pyknosed Nuclei (%): 20%
  Population Tubulin-Different-Phenotype (%): 18%
  Total Cell Count: 77
[7]
  Population Apoptotic (%): 70%
  Population Fragmented Nuclei (%): 44%
  Population Healthy Nuclei (%): 30%
  Population Hoechst High Intensity Objects (%): 21%
  Population Membrane Permeable-Phenotype (%): 13%
  Population Mitochondria Different-Phenotype (%): 13%
  Population Mitotic Cells (%): 30%
  Population Normal (%): 78%
  Population Pyknosed Nuclei (%): 25%
  Population Tubulin-Different-Phenotype (%): 33%
  Total Cell Count: 152
[8]
  Population Apoptotic (%): 71%
  Population Fragmented Nuclei (%): 12%
  Population Healthy Nuclei (%): 62%
  Population Hoechst High Intensity Objects (%): 5%
  Population Membrane Permeable-Phenotype (%): 11%
  Population Mitochondria Different-Phenotype (%): 20%
  Population Mitotic Cells (%): 28%
  Population Normal (%): 94%
  Population Tubulin-Different-Phenotype (%): 20%
  Total Cell Count: 59
[9]
  Population Apoptotic (%): 66%
  Population Fragmented Nuclei (%): 41%
  Population Healthy Nuclei (%): 46%
  Population Hoechst High Intensity Objects (%): 14%
  Population Membrane Permeable-Phenotype (%): 13%
  Population Mitochondria Different-Phenotype (%): 1%
  Population Mitotic Cells (%): 33%
  Population Normal (%): 85%
  Population Pyknosed Nuclei (%): 12%
  Population Tubulin-Different-Phenotype (%): 19%
  Total Cell Count: 170
[10]
  Population Apoptotic (%): 100%
  Population Fragmented Nuclei (%): 26%
  Population Healthy Nuclei (%): 72%
  Population Hoechst High Intensity Objects (%): 11%
  Population Membrane Permeable-Phenotype (%): 10%
  Population Mitotic Cells (%): 0%
  Population Normal (%): 88%
  Population Pyknosed Nuclei (%): 0%
  Population Tubulin-Different-Phenotype (%): 5%
  Total Cell Count: 184
[11]
  Population Apoptotic (%): 80%
  Population Fragmented Nuclei (%): 56%
  Population Healthy Nuclei (%): 29%
  Population Hoechst High Intensity Objects (%): 20%
  Population Membrane Permeable-Phenotype (%): 16%
  Population Mitochondria Different-Phenotype (%): 16%
  Population Mitotic Cells (%): 20%
  Population Normal (%): 79%
  Population Pyknosed Nuclei (%): 13%
  Population Tubulin-Different-Phenotype (%): 23%
  Total Cell Count: 180
[12]
  Population Apoptotic (%): 57%
  Population Fragmented Nuclei (%): 50%
  Population Healthy Nuclei (%): 45%
  Population Hoechst High Intensity Objects (%): 17%
  Population Membrane Permeable-Phenotype (%): 5%
  Population Mitochondria Different-Phenotype (%): 10%
  Population Mitotic Cells (%): 42%
  Population Normal (%): 82%
  Population Pyknosed Nuclei (%): 3%
  Population Tubulin-Different-Phenotype (%): 6%
  Total Cell Count: 239
